Source: PubChem (The Scripps Research Institute Molecular Screening Center)
SIAE inh: human SIAE inhibitors, primary screen, biochemical, fluorescence polarization, FP-Rh probe, 1536-well HTS; hit rate 0.69% among 370,000; Sialate O-acetylesterase (Homo sapiens), Q9HAT2; SIAE FP-Rh probe binding; AID 1053197, 2014; inhibition, % at 9.66 µM;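 active means inhibition above a cutoff: mean of compounds within the control limits plus 3 SD of those, cut at about 17% in these data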
HTRA1 inh: HTRA1 serine protease inhibitors, primary screen, biochemical, fluorescence polarization, HTS | inhibition, % at 5.96 µM | Q92743 | recombinant HTRA1, FP-rhodamine activity-based probe | hit rate 0.5% among 340,000; in the data active means inhibition above about 36%
Target sequence (Q92743 whole entry, looked up): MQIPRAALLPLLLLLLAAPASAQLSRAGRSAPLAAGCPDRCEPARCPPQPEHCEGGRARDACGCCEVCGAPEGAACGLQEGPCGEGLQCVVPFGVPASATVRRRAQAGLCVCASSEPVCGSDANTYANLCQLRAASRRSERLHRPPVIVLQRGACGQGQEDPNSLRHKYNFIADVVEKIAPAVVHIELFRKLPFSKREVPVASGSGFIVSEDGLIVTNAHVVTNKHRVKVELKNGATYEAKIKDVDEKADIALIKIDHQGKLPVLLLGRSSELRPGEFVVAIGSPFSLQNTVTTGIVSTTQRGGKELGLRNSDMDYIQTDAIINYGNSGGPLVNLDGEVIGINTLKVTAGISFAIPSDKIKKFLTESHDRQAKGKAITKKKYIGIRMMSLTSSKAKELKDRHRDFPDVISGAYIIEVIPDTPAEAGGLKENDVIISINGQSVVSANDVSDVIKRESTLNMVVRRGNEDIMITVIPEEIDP
PRMT1 inh: PRMT1 methyltransferase inhibitors, primary screen, biochemical, fluorescence polarization; recombinant PRMT1, activity-based probe fluorescence polarization; Protein arginine N-methyltransferase 1 (Homo sapiens), Q99873; inhibition, % at 2.79 µM; hit rate 1.3% among 370,000;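 active means inhibition above about 21% made by adding two undisclosed values, limit read from the data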
mABHD4 FP: ABHD4 inhibitors, primary screen, biochemical, fluorescence polarization, mouse. AID 720543, 2013. inhibition, % at 8.92 µM. purified mABHD4, FP-Rh probe fluorescence polarization. hit rate 0.54% among 370,000. (Lyso)-N-acylphosphatidylethanolamine lipase (Mus musculus), Q8VD66;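 active means inhibition exceeding the mean over every tested compound plus 3 SD, cut at about 30% in these data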
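Assay system: Wild-type mouse ABHD4 protein | Medium: HEPES pH 7.0 buffer, 150 mM NaCl, 0.01% Pluronic F-127 | Incubation: Enzyme–compound pre-incubation 45 min, then probe 60 min, both 25 °C | Technique: Fluorescence polarization with parallel and perpendicular emission, 525/598 nm | Evaluation: % inhibition of FP-Rh probe binding versus controls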
TCR-CD3 inh: inhibitors of human TCR-CD3 interaction, primary screen, biochemical, fluorescence, TAMRA-labeled TCR probe. inhibition, % at 9.4 µM. hit rate 0.37% among 360,000; in the data active means inhibition above about 19%;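 further: recombinant mutant TCR 2C K166C tagged with TAMRA read by polarization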
PRMT1 confirm: PRMT1 methyltransferase inhibitors, confirmation, biochemical, fluorescence polarization, triplicate | shares compounds with PRMT1 inh | recombinant His-PRMT1, activity-based probe fluorescence polarization | inhibition, % at 2.79 µM | hit rate 42% among 3,300 | AID 687036, 2013;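 active means mean inhibition across replicates above the hit cutoff derived for the earlier primary screen, cut at about 22% in these data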
Large screens that a line does not name were inactive (follow-up assays come after a bar, where shown). Rows were chosen to be rich in hits. Some 2.7% of all compounds tested hit in one or more screens of this group.

COCCNC(=O)C1CCCN(C(=O)c2oc3ccccc3c2C)CC1 (stereo not given)	PRMT1 inh 45.8 (no result: HTRA1 inh) | PRMT1 confirm inactive
N#C/C(=C\c1ccc2c(c1)OCO2)C(N)=S	PRMT1 inh 25.5 (no result: HTRA1 inh) | PRMT1 confirm inactive
COc1ccc(-c2nnn(CC(=O)N3CCN(c4ccc(F)cc4)CC3)n2)cc1	none
CN1C2=N[C@@H](c3ccc4ccccc4c3)CC(=O)N2/C(=C\c2ccccc2)[C@H]1c1ccccc1	none (no result: HTRA1 inh, TCR-CD3 inh)
CCOC(=O)C(C)N1C(=O)S/C(=C\c2ccc(-c3ccccc3C(=O)O)o2)C1=O (stereo not given)	PRMT1 inh 29.1 | PRMT1 confirm inactive
CC(=O)N(C)/C=C1\Sc2ccccc2C1=O	PRMT1 inh 77.5 | PRMT1 confirm inactive
CC(C)(C)NC(=O)C(c1ccccc1)n1c(=O)c(-c2ccco2)nc2ccccc21 (stereo not given)	PRMT1 inh 26.1 (no result: HTRA1 inh) | PRMT1 confirm inactive
CCN(CC)c1ccc(NC(=O)c2ccccc2)cc1S(=O)(=O)Nc1ccccc1OC	PRMT1 inh 26.6 | PRMT1 confirm inactive
O=C(Cn1cnc([N+](=O)[O-])n1)c1ccc(O)c(O)c1	none
COc1ccccc1/C=C/C=N/n1c(-c2cc(-c3ccccc3)n[nH]2)n[nH]c1=S	PRMT1 inh 26 | PRMT1 confirm 23
CC(=O)Nc1ccc(S(=O)(=O)NCC(=O)NNC(=O)c2csc(N3CCOCC3)n2)cc1	PRMT1 inh 52.3 | PRMT1 confirm inactive
CC(=O)NC1C(=O)N=C(SCC(=O)NC(C)c2ccccc2)NC1=O (stereo not given)	PRMT1 inh 31 | PRMT1 confirm inactive
COc1ccc(S(=O)(=O)/N=C2/NC(=O)/C(=C/c3ccco3)S2)cc1	PRMT1 inh 46.9 | PRMT1 confirm inactive
Cc1cc(NC(=O)CSC2=NCCS2)no1	PRMT1 inh 38.9 | PRMT1 confirm inactive
Cc1[nH]nc2c1C1(CCN(Cc3ccccc3)CC1)C(C#N)=C(N)O2	PRMT1 inh 34.3 | PRMT1 confirm inactive
Cc1c(Nc2cc(Cl)c3nonc3c2[N+](=O)[O-])c(=O)n(-c2ccccc2)n1C	PRMT1 inh 58.5 | PRMT1 confirm 58.2
CCOc1ccc(/C=N/NC(=O)c2cc(-c3ccco3)nc3ccccc23)cc1	none
COc1cc(OC)c(S(=O)(=O)NCc2ccco2)cc1S(=O)(=O)NCc1ccco1	none
CC(C)C1NC2(C(=O)c3ccccc3C2=O)C2C(=O)N(c3ccc(F)cc3)C(=O)C12 (stereo not given)	PRMT1 inh 33.0 | PRMT1 confirm 44.3
CCOc1cc(/C=C2\C(=O)N(Cc3ccc(C)cc3)C(C)=C2C(=O)OC)ccc1O	PRMT1 inh 41.1 | PRMT1 confirm inactive
S=c1[nH]nc(-c2cc(-c3ccccc3)n[nH]2)n1N=Cc1c[nH]c2ccccc12	PRMT1 inh 32 (no result: HTRA1 inh, TCR-CD3 inh) | PRMT1 confirm 24
C[C@H](CO)N1C[C@H](C)[C@@H](CN(C)S(C)(=O)=O)Oc2ccc(NC(=O)Nc3ccc(C(F)(F)F)cc3)cc2C1=O	none
CCOC1=C2[C@H](c3ccccc3)N(S(=O)(=O)c3ccc(C)cc3)[C@H](C(C)C)[C@H]2C(C#N)(C#N)C(C#N)(C#N)C1	none (no result: HTRA1 inh)
Cc1ccc(C(=O)NNC(=O)c2nn(-c3ccc(F)cc3)ccc2=O)cc1	none
Cc1ccc(C)c(-n2c3nc(=O)[nH]c(=O)c-3cc3cc([N+](=O)[O-])ccc32)c1	PRMT1 inh 26.4 | PRMT1 confirm inactive
C[C@H](CO)N1C[C@H](C)[C@H](CN(C)S(=O)(=O)c2cccc(F)c2)OCc2ccccc2-c2c(n(C)c3ccccc23)C1=O	PRMT1 inh 34 | PRMT1 confirm inactive
C=CCn1c(CSc2ccccc2[N+](=O)[O-])n[nH]c1=S	PRMT1 inh 24.9 | PRMT1 confirm inactive
CC1CCN(c2c3c(nc4ncnn24)CCCC3)CC1	none (no result: HTRA1 inh, TCR-CD3 inh)
COc1ccc(-c2sc3ccccc3c2-c2ccc(OCCN(C)C)cc2)cc1	none
Nc1[nH]c(C(=O)c2ccccc2)c(-c2ccc(O)cc2)c1C(=O)NCCc1c[nH]c2ccccc12	none (no result: HTRA1 inh, TCR-CD3 inh)
c1ccc(CC(Nc2cccnc2)c2ccccc2)cc1 (stereo not given)	none (no result: HTRA1 inh)
CCOc1ncccc1C(=O)NNC(=O)CSc1ccc(Cl)cc1	none
Cc1ccc(N(CC(=O)NCC2CCCO2)C(=O)Cn2nnc(-c3cccs3)n2)cc1 (stereo not given)	none
O=C(CSc1nc2ccccc2s1)Nc1cc(C(=O)O)cc(C(=O)O)c1	PRMT1 inh 42 | PRMT1 confirm 58
CCN1CCCC1CNC(=O)Cn1nc(C)n2c(cc3cc(F)ccc32)c1=O (stereo not given)	PRMT1 inh 33 | PRMT1 confirm inactive
